Compound activity from PubChem.
CYP2C19 act: activators of human cytochrome P450 2C19. P33261. recombinant CYP2C19, luciferin-H EGE luminescence; active compounds read high; 0 = fully inhibited enzyme, 1 = untreated enzyme. activation factor at 5 µM. 96,000 tested, under 10 active;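 active = activation factor of at least 2 at 5 µM in the primary screen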;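 note: 0 = wells with 2.5 mM tranylcypromine and 1 = vehicle-only wells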
Target sequence (P33261 whole entry, looked up): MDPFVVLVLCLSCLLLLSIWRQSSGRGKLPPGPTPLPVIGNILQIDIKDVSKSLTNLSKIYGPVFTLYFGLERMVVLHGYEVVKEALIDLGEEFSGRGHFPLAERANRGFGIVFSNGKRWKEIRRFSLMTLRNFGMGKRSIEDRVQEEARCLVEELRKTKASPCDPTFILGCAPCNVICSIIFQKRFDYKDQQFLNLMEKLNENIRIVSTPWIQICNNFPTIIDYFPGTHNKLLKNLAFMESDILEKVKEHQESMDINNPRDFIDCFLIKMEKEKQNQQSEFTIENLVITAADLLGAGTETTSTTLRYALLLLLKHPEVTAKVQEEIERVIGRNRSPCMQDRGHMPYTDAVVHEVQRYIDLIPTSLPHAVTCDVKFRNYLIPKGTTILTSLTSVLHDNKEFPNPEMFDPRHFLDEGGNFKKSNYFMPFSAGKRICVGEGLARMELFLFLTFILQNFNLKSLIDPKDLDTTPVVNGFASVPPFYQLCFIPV
CYP2C9 act: increases human cytochrome P450 2C9 activity; P11712; activation factor at 5 µM; hit rate 1.4% among 96,000; recombinant CYP2C9, luciferin-H conversion, luminescence; active compounds read high; factor 1 = untreated enzyme, 0 = blocked;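 active = activation factor of 2 or more for CYP2C9 at a 5 µM dose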;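 note: 0 = sulfaphenazole-blocked wells and 1 = vehicle-only wells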
CYP2C9 inhib: inhibitors of human CYP2C9; P11712; CYP2C9 Supersomes, luciferin-H conversion, luminescence; inhibition, % at 5 µM; hit rate 20% among 96,000; AID 777;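 active = blocking of liver enzyme CYP2C9 beyond about 50% at 5 µM, limit read from the data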
CYP2C19 inh: inhibitors of human CYP2C19. CYP2C19 Supersomes, luciferin-H EGE luminescence, 30 min. inhibition, % at 5 µM. hit rate 21% among 96,000. AID 778;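 active = CYP2C19 inhibition above a set limit at 5 µM in the primary screen, cut at about 50% in these data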;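 note: plate controls were negative control wells for no effect and 2.5 mM tranylcypromine positive control for full effect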
Rev-RRE block: disrupts HIV-1 Rev binding to RRE RNA; Rev peptide-RRE RNA binding, FRET; inhibition, % at 8 µM; P05866; hit rate 0.79% among 97,000;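 active = inhibition above the screen-wide mean plus 3 SD, cut at about 35% in these data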;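 note: 0% = median DMSO wells and 100% = median Neomycin B control wells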
Target sequence (P05866 whole entry, looked up): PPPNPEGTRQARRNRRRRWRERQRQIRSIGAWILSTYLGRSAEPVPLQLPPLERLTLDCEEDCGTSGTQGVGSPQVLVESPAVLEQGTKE
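Assay system: Rev peptide and RRE RNA, both fluorescently labelled; times: 5 min preincubation and 15 min binding, 25 °C; detection: FRET, ex 480 nm, em 540 and 671 nm; read-out basis: % inhibition from 671/540 nm acceptor-to-donor ratio, scaled between controls; benchmarks: DMSO low control, neomycin B high control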
Cav3 T inh: human Cav3.2 channel inhibition, primary screen; O95180; Cav3.2-expressing cells, Fluo-4 calcium fluorescence FDSS; active compounds read low; B-score at 10 µM; hit rate 4% among 100,000; AID 449739;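 active = single-dose well whose peak fluorescence ratio is a statistical outlier from its plate by either plate-standardised score or position-corrected B-score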
Starred values were filed as active, the others as inactive; . = not tested or not shown. Shown are actives, neighbours in structure and some others; about 27% of the full set was active somewhere.

SMILES	CYP2C19 act	CYP2C9 act	CYP2C9 inhib	CYP2C19 inh	Rev-RRE block	Cav3 T inh
N#Cc1c(N)n(CCc2ccc(F)cc2)c2nc3ccccc3nc12	0	0.2	80.2*	99.2*	23.7	0.51
O=C(NCc1ccc2c(c1)OCO2)C1CCCN(S(=O)(=O)c2cccnc2)C1 (stereo unspecified)	1	0.5	49.5	-1.5	4.2	1.28
O=C(CCc1nc(-c2ccccc2F)no1)NC1CCCCC1	0.9	0.7	28.0	10.1	1.4	0.489
CCOc1ccc(-c2nnc(NC(=O)c3ccc(OCC(C)C)c(OC)c3)o2)cc1	0.9	1	-0.5	14.4	2.5	-4.19*
O=C(Cn1c(-c2ccco2)nc2ccccc21)N1CCCCC1	1.1	1.1	-8.2	-7.6	1.3	1.16
COc1ccccc1N1CCN(C(=O)C2c3ccccc3Oc3ccccc32)CC1	0	0	99.9*	98.1*	3.7	-5.81*
CCOC(=O)c1[nH]c(C)c(C(=O)N2CCN(C(=O)OCC)CC2)c1CC	1	0.9	9.6	0.7	.	0.683
COC(=O)c1cccc(NC(=O)CSc2nnnn2C)c1	0.9	0.9	12.5	7.4	3.9	1.62
Cc1cc(Oc2ccccc2)nc2ccc(O)cc12	0.2	1.9	-85.4	80.1*	.	.
CCC(C)[C@H](N)c1cn([C@@H](Cc2cc3ccccc3[nH]2)C(=O)N2CCNCC2)nn1 (stereo partly specified)	.	.	.	.	.	0.516
CCCCNC(=O)COC(=O)c1cc(S(=O)(=O)N2CCCCCC2)ccc1OC	0.4	0.5	47.8	55.4*	-4.6	0.375
CC(C)CC(C(=O)NCC1CCCO1)N(C(=O)Cn1nnc(-c2ccc(F)cc2)n1)c1ccccc1F (stereo unspecified)	0.9	0.6	43.0	8.4	-2.9	-3.36*
COc1ccc(-c2nc3n(n2)C(=O)CC(c2ccco2)S3)cc1 (stereo unspecified)	.	.	.	.	.	0.131
N#Cc1ccccc1N=C1CCCN1Cc1ccccc1	0.2	0.8	21.6	84.6*	4.2	-0.0309
CCOc1ccccc1Oc1coc2cc(O)ccc2c1=O	0.7	3.1*	-211.0	29.7	1.7	-1.34
CCCNC(=O)c1ccccc1NC(=O)C1COc2ccccc2O1 (stereo unspecified)	0.4	0.7	30.7	58.7*	1.2	-2.15
COc1cc(OC)cc(C(=O)NCCOc2ccccc2)c1	0.4	0.9	13.6	62.3*	8.6	0.00316
Cc1ccc(C(=O)OCC(=O)Nc2sccc2C(N)=O)cc1NC(=O)c1ccco1	0.8	0.1	94.0*	19.1	-0.1	-0.174
Cc1ccc(N2CCN(C(=O)N3CCCC3)CC2)cc1C	0.2	0.5	52.8*	81.4*	-1.1	1.07
Cc1ccc(N2C(=O)N(CC(=O)C(C)(C)C)c3ccccc3S2(=O)=O)cc1	.	.	.	.	.	-2.59
CC1=C(SCCC#N)S/C(=C2\SC(C)=C(SCCC#N)S2)S1	1	1	-1.9	-4.2	-0.6	.
CC1=C(C(=O)OC(C)(C)C)C(c2ccco2)C(C#N)=C(N)O1 (stereo unspecified)	0.1	0.5	52.1*	93.4*	14.8	-0.0747
CN1c2ccccc2-c2nc3ccccc3n2C1c1ccccn1 (stereo unspecified)	0.9	0.7	34.5	6.9	7.0	-1.7
CCn1cc(S(=O)(=O)CC(=O)NC2CCCCC2)c2ccccc21	0.7	1	2.9	31.7	3.3	0.981
CCOC(=O)C1CCN(S(=O)(=O)c2cccc(-c3cn4cc(C)ccc4n3)c2)CC1	0.5	0.7	29.7	51.8*	0.5	0.0524
SMILES	CYP2C19 act	CYP2C9 act	CYP2C9 inhib	CYP2C19 inh	Rev-RRE block	Cav3 T inh
CCOc1ccccc1OCCOc1cccc(C(F)(F)F)c1	0.8	1.4	-35.3	19.7	21.1	.
Cc1ccc(C)c(S(=O)(=O)NCC(=O)Nc2sc3c(c2C(N)=O)CCC(C)C3)c1 (stereo unspecified)	0.8	1	-1.0	15.2	1.8	-0.0485
Cc1oc(-c2ccccc2F)nc1CN1CCC(C(=O)NC2CC2)CC1	1.1	1.1	-15.0	-6.6	3.9	-0.507
CCOC(=O)c1oc2ccccc2c1NC(=O)c1ccccc1OC	1	0.6	37.8	3.5	12.3	-4.69*
COc1ccc2cc(CN(CCCN3CCOCC3)Cc3nnnn3C3CCCC3)c(=O)[nH]c2c1	0.7	1	4.6	31.8	3.3	1.4
COCCn1c(=S)[nH]c2cc(C(=O)NCC3CCCO3)ccc2c1=O (stereo unspecified)	0.2	0.5	51.8*	75.6*	5.8	-0.559
COc1cc(C2CC(=O)N3CN(Cc4ccco4)CSC3=C2C#N)ccc1OCc1ccccc1 (stereo unspecified)	0.7	0.2	83.0*	25.2	1.8	1.11
Cc1nn2c(C)nc3sc4c(c3c2nc1=O)CC(C)(C)OC4	1.1	1	-2.9	-10.5	-1.8	0.737
COc1ccc2c(c1OC)C(=O)NC(C)=C(C(=O)OC(C)(C)C)C2O (stereo unspecified)	0.2	0.4	55.5*	80.9*	3.9	2.32
COCCNC(=O)c1noc2c1CCc1cc(OC)ccc1-2	0.8	0.4	59.1*	20.2	.	1.2
COC(=O)C[C@H]1c2cc(F)ccc2S(=O)(=O)N1Cc1ccccc1	.	.	.	.	.	0.907
COc1ccccc1NC(=O)CSc1ncn[nH]1	0.8	1.2	-22.0	17.2	-2.3	0.522
CN(C[C@H](Cc1ccccc1)N(C[C@H](Cc1ccccc1)N(CCc1cc(C(F)(F)F)cc(C(F)(F)F)c1)N=O)N=O)N=O	.	.	.	.	.	-1.63
CCn1cc(C(=O)NCCCN2CC(C)CC(C)C2)c(=O)c2cc(S(=O)(=O)N(C)C)ccc21 (stereo unspecified)	0.8	1.1	-5.6	17.7	6.4	1.14
COC(=O)c1ccc(CC(=O)c2c(C)cc(O)cc2O)o1	0.1	0.4	60.5*	93.3*	0.6	-0.0832
CN1CCN(Cn2cc(/C=C/C(=O)c3ccccc3)c3ccccc32)CC1	0.2	0	95.7*	81.4*	13.5	-0.493
Cn1c(COc2ccccc2)nnc1SCC(=O)c1cccc([N+](=O)[O-])c1	0.9	0.7	33.0	8.1	5.3	-0.137
COc1cc2c3nnc(-c4ccc(F)cc4)c-3cn(Cc3ccccc3)c2cc1OC	1	0.7	29.1	3.0	26.6	.
CCOC(=O)N1CCC(NC(=O)Cc2ccc(-n3c(=O)[nH]c4ccccc4c3=O)cc2)CC1	.	.	.	.	4.1	.
O=C(Nc1nc(-c2ccc(Cl)cc2)cs1)c1cccnc1	0.4	0.6	39.5	61.0*	4.5	-0.369
CC(=O)Oc1ccc(N(C(C)=O)S(=O)(=O)c2cccs2)c2ccccc12	0.1	0.5	49.0	88.5*	10.2	0.106
